Measurements pooled from the literature.
Protocols differ between the studies behind these lines.

C[C@H](Nc1ncnc2nc[nH]c12)c1cc2cccc(Cl)c2c(=O)n1-c1ccccc1 — IC50 (CD4+ T; IL-2 release; inhibitor): 1.9 nM
Cc1c[nH]c(/C=C2\C(=O)Nc3ccccc32)c1CCC(=O)O — IC50 (SW780; cell growth or viability; MTT; 5 days): 6000 nM
O=C1CCCCC1C1C2C=CC=CC1/C(=C/c1ccccc1)C2 (stereo not shown) — IC50 (Jurkat; cell growth or viability; flow cytometry): 82 nM
CC[C@@]1(O)C(=O)OCc2c1cc1n(c2=O)Cc2cc3ccccc3nc2-1 — IC50 (RPMI 8402; cell growth or viability; MTT; 96 h): 4 nM
CC(C)C[C@H](NC(=O)[C@H](Cc1ccccc1)NC(=O)c1cnccn1)B(O)O — IC50 (COV434; cell growth or viability; ATP luminescence): 16 nM
O=C(O)/C=C/c1ccc(O)c(O)c1 — IC50 (PaCa-2; cell growth or viability; MTT): 5100 nM
CO[C@@H](C[C@H]1C(C)=CC[C@@H]2[C@]3(C)C[C@H](O[C@@H]4O[C@@H](C)[C@H](OC(=O)c5cccc(O)c5)[C@@H](O[C@@H]5O[C@H](CO)[C@@H](O)[C@H](O)[C@H]5NC(C)=O)[C@H]4O)[C@@H](O)C(C)(C)[C@H]3CC[C@]21C)[C@H](N)C(=O)O — IC50 (LN-229; cell growth or viability; ATP luminescence; 6 days): 130 nM
Cc1ccc2c(c1)c(C(c1ccc(/C=C/C(=O)O)s1)c1cn(C(C)C)c3ccc(C)cc13)cn2C(C)C — IC50 (LNCaP; cell growth or viability; MTT; 48 h): < 3000 nM
OC[C@H]1O[C@@H](Oc2cc3c(O)cc(O)cc3[o+]c2-c2ccc(O)c(O)c2)[C@H](O)[C@@H](O)[C@@H]1O — IC50 (SW780; cell growth or viability; ATP luminescence; 72 h): 169000 nM
CC(=O)OCCC1=CC2C=CC=CC1C2C1CCCCC1=O (stereo not shown) — IC50 (Jurkat; cell growth or viability; flow cytometry): 64 nM
CC(=O)c1cccc(/N=N/c2cc(/C=C/C(=O)O)ccc2O)c1 — IC50 (PaCa-2; cell growth or viability; MTT): > 50000 nM
COc1cc2c(Oc3ccc(NC(=O)C4(C(=O)Nc5ccc(F)cc5)CC4)cc3F)ccnc2cc1OCCCN1CCOCC1 — IC50 (Rh4; cell growth or viability; 72 h): 220 nM
CC/C(=C(\c1ccc(O)cc1)c1ccc(OCCN(C)C)cc1)c1ccccc1 — IC50 (T47D; cell growth or viability; 5 days): 2160 nM
COc1cc(N2CCC(N3CCN(C)CC3)CC2)ccc1Nc1ncc(Cl)c(Nc2ccccc2S(=O)(=O)C(C)C)n1 — IC50 (Rh4; cell growth or viability; 72 h): 90 nM
COc1ccc(C(=O)O[C@@H]2CN3Cc4c(cc5c(c4OC)OCO5)[C@@]24C=C[C@H](OC)C[C@@H]34)cc1 — IC50 (MOLT-4; cell growth or viability; WST-1): > 10000 nM
CC(C)n1cc(C(c2ccc(/C=C/C(=O)O)s2)c2cn(C(C)C)c3ccccc23)c2ccccc21 — IC50 (LNCaP; cell growth or viability; MTT; 48 h): 26000 nM
c1ccc(CNCc2cc3c(-c4ccccc4)n[nH]c3c(Nc3ccccc3)n2)cc1 — IC50 (MIA PaCa-2; cell growth or viability; MTS; 48 h): 2600 nM
Oc1ccc(C(c2c[nH]c3ccccc23)c2c[nH]c3ccccc23)cc1 — IC50 (LNCaP; cell growth or viability; MTT; 48 h): > 100000 nM
COc1cc(Nc2nc(C#N)cc3c(-c4ccccc4)n[nH]c23)cc(OC)c1OC — IC50 (MIA PaCa-2; cell growth or viability; MTS; 48 h): 3000 nM
CCN(CC)CCCCNc1ncc2cc(-c3cc(OC)cc(OC)c3)c(NC(=O)NC(C)(C)C)nc2n1 — IC50 (SW780; cell growth or viability; MTT; 5 days): 50 nM
Cc1cc(Nc2ncc(Cl)c(Nc3ccccc3S(=O)(=O)C(C)C)n2)c(OC(C)C)cc1C1CCNCC1 — IC50 (Rh4; cell growth or viability; 72 h): 340 nM
O=c1c(O)c(-c2ccc(O)c(O)c2)oc2cc(O)cc(O)c12 — IC50 (SW780; cell growth or viability; ATP luminescence; 72 h): 43400 nM
CC(=O)c1ccc(N=Nc2c(C(=O)O)cc(O)c(O)c2O)cc1 — IC50 (PaCa-2; cell growth or viability; MTT): 12000 nM
O=c1c(O[C@@H]2O[C@H](CO)[C@@H](O)[C@H](O)[C@H]2O)c(-c2ccc(O)c(O)c2)oc2cc(O)cc(O)c12 — IC50 (SW780; cell growth or viability; ATP luminescence; 72 h): 20100 nM
COc1nc(OCc2cccc(-c3ccccc3)c2C)ccc1CNCCNC(C)=O — IC50 (MC-38; cell growth or viability; MTT): 2900 nM
O=C(O)C(c1c[nH]c2ccccc12)c1c[nH]c2ccccc12 — IC50 (LNCaP; cell growth or viability; MTT; 48 h): > 100000 nM
O=c1c(O)c(-c2cc(O)c(O)c(O)c2)oc2cc(O)cc(O)c12 — IC50 (SW780; cell growth or viability; ATP luminescence; 72 h): 20900 nM
COc1ccc(C(=O)O[C@@H]2CN3Cc4c(cc5c(c4OC)OCO5)[C@@]24C=C[C@H](OC)C[C@@H]34)cc1OC — IC50 (MOLT-4; cell growth or viability; WST-1): 7400 nM
COC(=O)CCC1=CC2C=CC=CC1C2C1CCCCC1=O (stereo not shown) — IC50 (Jurkat; cell growth or viability; flow cytometry): 159 nM
O=C(O)c1cc(O)c(O)c(O)c1 — IC50 (PaCa-2; cell growth or viability; MTT): 17500 nM
COc1cc(Nc2nccc(-c3cnn4nc(OC)ccc34)n2)cc(C(F)(F)F)c1 — IC50 (LN-229; cell growth or viability; ATP luminescence): 580 nM
